MEX-5 binding – MEX-5 zinc finger RNA-binding disruptors – biochemical, C. elegans, fluorescence polarization, MLPCN library, primary screen. activity score (negative = inhibition of binding), % at 10 µM. 300,000 tested, 0.38% active. MEX-5/FITC-TCR2 RNA binding; hits give low values;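 active = inhibition past about -25% in most replicates, and total fluorescence under double the plate's negative control median, limit read from the data; inconclusive = replicates evenly split on the limit, or fluorescence at least double controls; inactive = too little inhibition in most replicates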
LANA DNA inh – inhibitors of KSHV C-LANA binding to DNA, primary screen, biochemical, fluorescence polarization, FAM-LBS DNA, MBP-C-LANA, single point. inhibition, % at 9 µM. 340,000 tested, 0.078% active. AID 504423, 2011;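 active = highest replicate inhibition at or above 60% at 9 µM, even if other replicates fall short; inactive = all replicates below 60% inhibition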
GRK2 inh – compounds blocking aptamer binding on GRK2 – biochemical, human GRK2, bead flow cytometry, HTS, primary screen | Beta-adrenergic receptor kinase 1 (Homo sapiens), P25098 | FAM-aptamer displacement from GRK2 | inhibition of aptamer binding, % at 10 µM | 330,000 tested, 0.59% active | AID 488847, 2010;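 active = inhibition of aptamer binding above 40%, roughly 3 SD of noise, on plates passing a quality check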;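 note: median bead fluorescence of bound FAM aptamer so fluorescent compounds give negative values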
Target sequence (P25098 whole entry, looked up): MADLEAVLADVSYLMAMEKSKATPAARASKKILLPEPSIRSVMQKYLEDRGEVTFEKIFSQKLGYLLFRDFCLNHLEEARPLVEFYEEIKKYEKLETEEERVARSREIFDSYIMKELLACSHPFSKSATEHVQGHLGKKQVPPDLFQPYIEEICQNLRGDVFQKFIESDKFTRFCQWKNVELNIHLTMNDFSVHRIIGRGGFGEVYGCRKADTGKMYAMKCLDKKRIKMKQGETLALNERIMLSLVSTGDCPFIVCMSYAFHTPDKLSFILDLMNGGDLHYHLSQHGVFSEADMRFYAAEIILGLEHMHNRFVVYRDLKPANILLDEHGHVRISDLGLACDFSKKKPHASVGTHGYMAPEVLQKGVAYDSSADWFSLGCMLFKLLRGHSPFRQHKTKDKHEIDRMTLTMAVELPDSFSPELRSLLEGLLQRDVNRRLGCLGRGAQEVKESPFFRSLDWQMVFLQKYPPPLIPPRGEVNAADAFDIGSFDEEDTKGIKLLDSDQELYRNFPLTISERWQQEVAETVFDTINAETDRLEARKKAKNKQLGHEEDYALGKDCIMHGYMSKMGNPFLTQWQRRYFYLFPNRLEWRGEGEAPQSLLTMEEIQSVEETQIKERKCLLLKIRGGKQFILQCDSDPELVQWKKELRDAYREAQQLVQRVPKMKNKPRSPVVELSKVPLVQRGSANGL
T cell modulator – modulators of CD8 T cell-vesicle binding, primary screen, mouse 2C CD8+ T cells, flow cytometry. 2C CD8+ T cell-vesicle binding; hits give low values. response (vesicle binding), % at 7 µM. 330,000 tested, 0.068% active. AID 2052, 2009;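 active = response, share of CD8 T cells binding vesicles, and their 90th percentile fluorescence all below set limits, cut at about 80% in these data, passing the limit was not always enough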;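 note: values below 100% mean blocked vesicle binding to the CD8+ T cells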
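Test system: purified 2C TCR transgenic mouse naive CD8+ T cells. Probe or stimulus: QL9-peptide-loaded Drosophila micro-vesicles bearing Ld, ICAM-1 and B7-1. Incubation: binding step 1.5 h, 37 °C, antibody labelling 20 min, ice. Measured by: flow cytometry of vesicle-bound cells.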
EBV gp42 block – Epstein-Barr virus gp42 inhibitors, primary screen, biochemical, uHTS, fluorescence polarization | Glycoprotein 42 (Epstein-Barr virus (strain AG876)), Q1HVG2 | Fluorescence polarization binding assay, mP read-out | inhibition, % (tested at 21.74 µM) | 220,000 tested, 0.42% active; in the data active = inhibition above about 50%
Keap1 Nrf2 FP – Keap1-Nrf2 protein-protein interaction inhibitors, primary screen, biochemical, fluorescence polarization, single point; Keap1 Kelch-Nrf2 peptide fluorescence polarization, 1536-well; AID 504523, 2011; 340,000 tested, 0.15% active; inhibition, % at 9.4 µM; in the data active = inhibition above about 12%; inconclusive = no clear call, values can overlap the other calls; inactive = below about 7.3%;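 note: human Keap1 Kelch domain with fluorescein labeled Nrf2 9mer peptide probe; higher means more block of Keap1 binding to Nrf2 peptide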
Large screens that a line does not name were inactive. An excerpt weighted towards active compounds, which were near 1.3% of everything screened.

Cc1nn(-c2ccccc2)c2c1C(c1ccc(O)c(O)c1)N1C(=N2)C(Nc2ccccc2)=Nc2ccccc21 (stereo unspecified)	EBV gp42 block 84.9
O=C(Nc1ccc(O)c(-c2nc3ccccc3s2)c1)c1cc(=O)c2ccccc2o1	GRK2 inh 90.0
O=C1CNC(=S)N1CCOc1ccccc1	none
O=C1/C(=C/c2ccco2)SC(=S)N1c1cccnc1	LANA DNA inh 72 (no result: GRK2 inh, T cell modulator)
O=C1c2cc(F)ccc2-n2c1nc1ccccc1c2=O	MEX-5 binding -33.2 (no result: EBV gp42 block)
CCOc1cc(N2CCOCC2)c(OCC)cc1NC(=O)COc1ccccc1[N+](=O)[O-]	none
O=C(CSc1nc(-c2ccccc2)nc2c1Cc1ccccc1O2)Nc1ccc(C(=O)O)cc1	EBV gp42 block 86.8 (no result: MEX-5 binding, GRK2 inh, T cell modulator)
Cc1ccc(S(=O)(=O)Cc2ccc([N+](=O)[O-])cc2)cc1	none (no result: EBV gp42 block)
C[C@H](CO)N1C[C@H](C)[C@@H](CN(C)C)Oc2c(NS(=O)(=O)c3ccccc3)cccc2C1=O	T cell modulator 0.0 (no result: MEX-5 binding, EBV gp42 block)
CCOC(=O)c1c(-c2ccc(C)o2)csc1NC(=O)CN1CCC(C(N)=O)CC1	none
Cc1cnc(NC(=O)Nc2ccc(Cl)cc2)s1	none
COCCNC(=O)/C(C#N)=C/c1cc(Br)c(O)c(OC)c1	GRK2 inh 43.0
CC(=O)c1ccc(-c2ccc(/C=C(/Sc3n[nH]c(C)n3)C(=O)O)o2)cc1	MEX-5 binding -35.0
CCOC(=O)c1cc(C(=O)OCC)c(=O)[nH]c1C	none
O=C(NCC[C@@H]1C[C@@H]2C=C[C@H]1C2)c1cc(COc2ccc(F)cc2F)on1	none (no result: EBV gp42 block)
O=C(COC(=O)C1=COCCO1)Nc1ccccc1Oc1ccccc1	none
O=C(CN1C(=O)/C(=C/c2ccco2)SC1=S)Nc1ccc(O)c(C(=O)O)c1	LANA DNA inh 101 (no result: EBV gp42 block)
COC(OC)C1Nc2ccccc2C(=O)N1c1ccc(F)cc1 (stereo unspecified)	none (no result: MEX-5 binding, GRK2 inh, T cell modulator, EBV gp42 block)
O=C(Nc1ccccc1Cl)Oc1ccc(Cl)cc1Cl	T cell modulator 27
Cc1ccc(/C=c2\sc3nc(-c4cccnc4)nn3c2=O)cc1	EBV gp42 block 86
O=C(O)CCCCCN1C(=O)/C(=C\c2ccc(-c3ccc(Cl)cc3)o2)SC1=S	none
C=CCOc1ccc(C[C@H](N)C(=O)NC[C@H]2O[C@@H](n3cnc4c(N)ncnc43)[C@H](O)[C@@H]2O)cc1	GRK2 inh 43.0 (no result: MEX-5 binding, T cell modulator, EBV gp42 block)
CN(C)/C=N/c1cc(=O)[nH]c(=O)n1CC1CC1	none
N#CC(c1nc2ccccc2nc1N1CCCC1)S(=O)(=O)c1ccccc1 (stereo unspecified)	EBV gp42 block 102
CN(C)c1ccnc2sc(C(=O)c3ccc(Br)cc3)c(N)c12	EBV gp42 block 73
Brc1cccc(-c2nnco2)c1	none
CCNc1cccc2c1C(=O)N(C)C2=O	EBV gp42 block 160
COC(=O)C1(C#N)C(c2ccccc2)C1(C(=O)OC)C(=O)OC (stereo unspecified)	none
O=C(c1c(F)cccc1F)N1CCCC(c2nc(-c3ccc(Cl)cc3)no2)C1 (stereo unspecified)	none (no result: EBV gp42 block)
Cc1ccc(C2=Nc3ccc(Br)cc3C(c3ccncc3)=NN2)cc1	none
Cc1ccc(S(=O)(=O)N2CCOCC2)cc1C(=O)Nc1ccccc1F	none (no result: EBV gp42 block)
N#CC1=C(N)C2=C(N3CCCCC3)CCCC2C1(C#N)C#N (stereo unspecified)	MEX-5 binding -44
CCC(CC)CN1CCC(CN2C(=O)C(=O)NC[C@@H]2[C@@H](C)CC)CC1	none (no result: MEX-5 binding, GRK2 inh, T cell modulator, EBV gp42 block)
Cc1ccc2oc(=O)c(/C=C(\O)c3cccs3)nc2c1	MEX-5 binding -45

Screening data deposited in PubChem BioAssay by several laboratories.
